Measured values published in ChEMBL document CHEMBL4004857, “Synthesis and biological evaluation of novel pyrazolic chalcone derivatives as novel hepatocellular carcinoma therapeutics” (Eur J Med Chem, 2017).
Calls of active or inactive are those of the source. No cut-off for these calls is given here.

Key:
[1] = test system: Huh-7; assay: Cytotoxicity against human HuH7 cells assessed as growth inhibition after 72 hrs by SRB assay; format: functional, cell-based; conditions: Huh-7, 72 h
Procedure, shortened: (§1)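 Cells seeded at 2000–3000 per well and grown 24 h at 37C, then treated in triplicate with compounds dissolved in DMSO over a 40–0.3 range for 72 h. Cells were fixed with 10% TCA for 1 h, stained with 0.4% SRB in 1% acetic acid, washed with 1% acetic acid and air-dried. Bound dye was solubilized in 10 mM Tris base and read at 515 nm. % inhibition and IC50 were calculated against DMSO-only controls.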

[2] = organism: Homo sapiens; assay: Inhibition of tubulin polymerization (unknown origin)
[3] = test system: HCT-116; assay: Cytotoxicity against human HCT116 cells assessed as growth inhibition after 72 hrs by SRB assay; format: functional, cell-based; conditions: HCT-116, 72 h; procedure, shortened: as §1
[4] = test system: MCF7; assay: Cytotoxicity against human MCF7 cells assessed as growth inhibition after 72 hrs by SRB assay; format: functional, cell-based; conditions: MCF7, 72 h; procedure, shortened: as §1

inhibition [2] | Structure (SMILES) | IC50 [1] [µM] | IC50 [3] [µM] | IC50 [4] [µM]
inactive | COc1cc(C(=O)/C=C/c2cn(-c3ccccc3)nc2-c2ccc3c(c2)OCO3)cc(OC)c1OC | 11.7 | 8.3 | 10.9
inactive | O=C(/C=C/c1cn(-c2ccccc2)nc1-c1ccc2c(c1)OCO2)c1cccnc1 | 3.4 | 3.8 | 2.2
inactive | COc1ccc(C(=O)/C=C/c2cn(-c3ccccc3)nc2-c2ccc3c(c2)OCO3)c(OC)c1 | 19 | 8.6 | 14.5
inactive | O=C(/C=C/c1cn(-c2ccccc2)nc1-c1ccncc1)c1ccc2c(c1)OCO2 | 0.4 | 5.3 | 0.8
inactive | O=C(/C=C/c1cn(-c2ccccc2)nc1-c1ccc2c(c1)OCO2)c1cc[nH]c1 | 9.2 | 20.3 | 9.9
inactive | O=C(/C=C/c1cn(-c2ccccc2)nc1-c1ccsc1)c1ccccc1 | 4.7 | 5.1 | 1.9
inactive | O=C(/C=C/c1cn(-c2ccccc2)nc1-c1ccc2c(c1)OCO2)c1ccc2c(c1)OCO2 | 9.9 | 27.2 | 17.5
inactive | COc1cc(C(=O)/C=C/c2cn(-c3ccccc3)nc2-c2ccsc2)cc(OC)c1OC | 3.6 | 3.2 | 4.9
inactive | COc1ccc(C(=O)/C=C/c2cn(-c3ccccc3)nc2-c2cccnc2)c(OC)c1 | 2.4 | 1.3 | 2.3
inactive | COc1ccc(OC)c(C(=O)/C=C/c2cn(-c3ccccc3)nc2-c2ccc3c(c2)OCO3)c1 | 6.1 | 1.3 | 5.8
inactive | COc1ccc(OC)c(C(=O)/C=C/c2cn(-c3ccccc3)nc2-c2ccsc2)c1 | 2.1 | 3.4 | 0.4
inactive | O=C(/C=C/c1cn(-c2ccccc2)nc1-c1cccnc1)c1ccc2c(c1)OCO2 | 6.7 | 1.8 | 5.6
inactive | COc1ccc(C(=O)/C=C/c2cn(-c3ccccc3)nc2-c2ccc3c(c2)OCO3)cc1OC | 15.4 | 11.4 | 11.7
inactive | O=C(/C=C/c1cn(-c2ccccc2)nc1-c1cccnc1)c1c[nH]c2ccccc12 | 3.2 | 6.4 | 2.6
inactive | COc1ccc(C(=O)/C=C/c2cn(-c3ccccc3)nc2-c2ccncc2)c(OC)c1OC | 3.7 | 1.3 | 3.3
inactive | COc1cc(C(=O)/C=C/c2cn(-c3ccccc3)nc2-c2ccncc2)cc(OC)c1OC | 3.5 | 0.3 | 3.5
inactive | O=C(/C=C/c1cn(-c2ccccc2)nc1-c1cccnc1)c1ccccn1 | 6.4 | 2.1 | 4.2
inactive | COc1ccc(C(=O)/C=C/c2cn(-c3ccccc3)nc2-c2ccsc2)cc1OC | 2.9 | 1.6 | 2.8
– | Nc1nc(Cl)nc2c1ncn2[C@H]1C[C@H](O)[C@@H](CO)O1 [CLADRIBINE] | 1.8 | 0.3 | 2
inactive | COc1ccc(C(=O)/C=C/c2cn(-c3ccccc3)nc2-c2cccnc2)cc1OC | 3.1 | 4.3 | 1.7
